According to article PMC5023007 (Bioorganic & medicinal chemistry, 2016):

Key:
[1] = target: T1, ATX (Homo sapiens, UniProt Q13822); assay: ATX activity assay with FS-3 substrate; type: biochemical; settings: for inhibition at 10 µM: read-out: FS-3 Inhibition (%), 10 μM compound, 10 nM ATX, 1 μM FS-3
Method in brief: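 Purified human FLAG-tagged ATX at 10 nM with 10 µM test compound and 1 µM FS-3 in 50 mM Tris pH 8.0, 30 µM BSA, 1 mM CaCl2, 1 mM MgCl2, 5 mM KCl, 140 mM NaCl. Fluorescence (ex 485/em 520 nm) was read every 2 min for 60 min at 37°C, in triplicate. Signal was normalized to no-ATX (0%) and ATX-without-compound (100%). Interference was checked with 100 nM carboxyfluorescein ± compound.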

[2] = target: T1, ATX; assay: ATX activity assay with pNP-TMP substrate; type: biochemical; settings: read-out: pNP-TMP Inhibition (%)
Method in brief: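 Runs were in triplicate with human FLAG-fusion ATX, purified, at 10 nM, 10 µM test compound and 1 mM pNP-TMP. Buffer was 50 mM Tris pH 8.0 containing 30 µM BSA, 1 mM CaCl2, 1 mM MgCl2, 5 mM KCl and 140 mM NaCl. Absorbance at 405 nm was read every 2 min over 60 min at 37°C. Values were scaled between no-enzyme (0%) and uninhibited enzyme (100%). Interference control used 100 µM para-nitrophenol ± compound.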

[3] = target: LPA2 (Homo sapiens, UniProt Q9HBW0); assay: Calcium mobilization assay, potentiation of LPA effect at LPA2; type: cell-based; settings: supplemental figure
Sequence of LPA2 (Q9HBW0 whole entry, species assumed): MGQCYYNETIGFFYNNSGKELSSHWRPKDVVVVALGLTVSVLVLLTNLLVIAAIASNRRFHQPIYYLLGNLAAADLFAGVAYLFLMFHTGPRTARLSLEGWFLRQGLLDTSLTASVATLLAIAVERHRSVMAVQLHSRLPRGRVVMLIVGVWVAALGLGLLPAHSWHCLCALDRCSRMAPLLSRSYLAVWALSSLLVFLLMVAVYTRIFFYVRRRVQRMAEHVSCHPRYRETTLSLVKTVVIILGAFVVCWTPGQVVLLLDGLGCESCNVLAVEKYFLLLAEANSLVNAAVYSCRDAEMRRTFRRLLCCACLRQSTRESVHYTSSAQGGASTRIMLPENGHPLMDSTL

SMILES: CC(=O)OC1(C(=O)COC(=O)c2ccco2)CC2CCC3C4C=CC(=O)CC4(C)CCC3C2(C)C1 (stereo not shown) [GRI 519441]
- inhibition at 10 µM [1]: 59.7 ± 1.7%
- inhibition at 10 µM [2]: -45.4 ± 2.5%

SMILES: O=C(O)c1ccc(N2CCN(C(=O)COc3cccc(C(F)(F)F)c3)CC2)cc1 [Analog 61, 4-(4-(2-(3-(trifluoromethyl)phenoxy)acetyl)piperazin-1-yl)benzoic acid]
- inhibition at 10 µM [2]: -11.4 ± 2.6%

SMILES: CCCCCCCCCCCCCC(=O)NC(CCC(=O)O)C(=O)O (stereo not shown) [GRI 96880]
- inhibition at 10 µM [1]: 54.1 ± 0.2%

SMILES: O=C(CCCOc1ccc(Cl)cc1Cl)N1CCN(c2ccc([N+](=O)[O-])cc2)CC1 [GRI 392104]
- inhibition at 10 µM [1]: 65.5 ± 3.2%

SMILES: O=C(COc1cccc(F)c1)N1CCN(c2ccc([N+](=O)[O-])cc2)CC1 [Analog 27, 2-(3-fluorophenoxy)-1-(4-(4-nitrophenyl)piperazin-1-yl)ethanone]
- inhibition at 10 µM [2]: -14.1 ± 2.3%

SMILES: O=C(O)c1ccc(N2CCN(C(=O)COc3cccc(F)c3)CC2)cc1 [Analog 60, 4-(4-(2-(3-fluorophenoxy)acetyl)piperazin-1-yl)benzoic acid]
- inhibition at 10 µM [2]: -36.5 ± 6.3%

SMILES: O=C(COc1ccc(F)cc1)N1CCN(c2ccc([N+](=O)[O-])cc2)CC1 [Analog 30, 2-(4-fluorophenoxy)-1-(4-(4-nitrophenyl)piperazin-1-yl)ethanone]
- inhibition at 10 µM [2]: -12.1 ± 1.2%

SMILES: O=C(COc1ccccc1Cl)N1CCN(c2ccc([N+](=O)[O-])cc2)CC1 [Analog 23, 2-(2-chlorophenoxy)-1-(4-(4-nitrophenyl)piperazin-1-yl)ethanone]
- inhibition at 10 µM [2]: -11.9 ± 1.3%

SMILES: O=C(COc1ccccc1F)N1CCN(c2ccc([N+](=O)[O-])cc2)CC1 [Analog 24, 2-(2-fluorophenoxy)-1-(4-(4-nitrophenyl)piperazin-1-yl)ethanone]
- inhibition at 10 µM [2]: -22.7 ± 4.2%

SMILES: O=C(COc1ccc(Cl)cc1Cl)N1CCN(c2ccc([N+](=O)[O-])cc2)CC1 [Analog 32, 2-(2,4-dichlorophenoxy)-1-(4-(4-nitrophenyl)piperazin-1-yl)ethanone]
- inhibition at 10 µM [2]: -14.9 ± 4.7%

SMILES: CC(C)(C)CN(Cc1cccc(CN)c1)C(=O)c1ccc(-c2ccc(F)cc2)nc1 [GRI 792685]
- FS-3 Inhibition (%) ([1]; 10 μM compound, 10 nM ATX, 1 μM FS-3): false positive

SMILES: O=C(COc1ccccc1F)N1CCN(c2cccc([N+](=O)[O-])c2)CC1 [Analog 13, 2-(2-fluorophenoxy)-1-(4-(3-nitrophenyl)piperazin-1-yl)ethanone]
- inhibition at 10 µM [2]: -14.7 ± 2.9%

SMILES: O=C(COc1cc(Cl)cc(Cl)c1)N1CCN(c2cccc([N+](=O)[O-])c2)CC1 [Analog 22, 2-(3,5-dichlorophenoxy)-1-(4-(3-nitrophenyl)piperazin-1-yl)ethanone]
- potentiation of LPA effects at LPA2 [3]: modest potentiation of LPA effects at LPA2

SMILES: COc1ccc2c(c1)C(NCc1cc(OC)c(OC)cc1N)CCO2 (stereo not shown) [GRI 93694]
- inhibition at 10 µM [1]: 48 ± 4.4%

SMILES: O=C(O)c1ccc(N2CCN(C(=O)COc3ccccc3F)CC2)cc1 [Analog 57, 4-(4-(2-(2-fluorophenoxy)acetyl)piperazin-1-yl)benzoic acid]
- inhibition at 10 µM [2]: -12 ± 6%
